Results as given in ChEMBL document CHEMBL2385004, “Development of flavonoid-based inverse agonists of the key signaling receptor US28 of human cytomegalovirus” (J Med Chem, 2013).
One block for each molecule: values may come before it. The source made the active and inactive calls. The rule behind the calls is not given here.

Key:
[1] = Inverse agonist activity at human cytomegalovirus US28 receptor transfected in HEK293T cells assessed as activation of MAPK signaling pathway after 20 to 24 hrs by luciferase-based Elk1 reporter gene assay; assay type: cell-based, Human betaherpesvirus 5, HEK-293T
How it was run: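 HEK293T cells transiently co-transfected with Elk1 (0.1 μg), Luc (5 μg) and US28 vector (5 μg); 5 h later washed, seeded at 20,000 cells/well in DMEM, 1% FBS, 2 mM L-glutamine, 1% penicillin-streptomycin, 1% DMSO with compound; 37 °C, 5% CO2, 20–24 h; BrightGlo luminescence. 3–5 experiments in triplicate, pooled normalized sigmoid fits give EC50 and efficacy.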

CHO = experiment: Cytotoxicity against CHO cells after 48 hrs by MTS assay; assay type: cell-based; conditions: Cricetulus griseus
How it was run: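 CHO cells plated at 10000 cells/mL and incubated overnight. Drug from DMSO stock added, final DMSO <1%. Incubated 48 h at 37 °C, 5% CO2, then MTS reagent for 4 h more. Absorbance read at 490 nm. Run in triplicate; IC50 taken from a plot of relative A490 vs drug concentration.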

[2] = Inverse agonist activity at human cytomegalovirus US28 receptor transfected in HEK293T cells assessed as activation of MAPK signaling pathway at 10 uM after 20 to 24 hrs by luciferase-based Elk1 reporter gene assay relative to control; assay type: cell-based; conditions: Human betaherpesvirus 5, HEK-293T
How it was run: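 HEK293T transiently transfected with 0.1 μg Elk1, 5 μg Luc and 5 μg US28 vector (PathDetect trans Elk1), reading US28-driven MAPK/Elk1 signaling. After 5 h, seeded 20,000 cells/well in DMEM, 1% FBS, 2 mM L-glutamine, 1% pen-strep, 1% DMSO with compound; 37 °C, 5% CO2, 20−24 h. Bright-Glo luciferase luminescence vs no-compound control. Triplicates, 3−5 experiments; curves normalized, pooled, fitted by nonlinear regression.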

[3] = Activation of MAPK signaling pathway in mock-transfected HEK293T cells at 10 uM after 20 to 24 hrs by luciferase-based Elk1 reporter gene assay relative to control; assay type: cell-based; conditions: Homo sapiens, HEK-293T
How it was run: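 HEK293T cells transiently transfected with 0.1 μg Elk1, 5 μg Luc and empty pcDNA3 (PathDetect trans Elk1 system). After 5 h, washed, seeded at 20,000 cells/well in DMEM, 1% FBS, 2 mM L-glutamine, 1% pen-strep, 1% DMSO. Compound at 10 μM; 37 °C, 5% CO2, 20−24 h. Bright-Glo luminescence; % effect = 100% × (treated/1% DMSO control luminescence) − 100%.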

[4] = Human betaherpesvirus 5, HEK-293T, read-out: EC50
[5] = Human betaherpesvirus 5, HEK-293T, read-out: pEC50 (converted)

SMILES: CCOc1ccc(Cl)cc1/C=C/C(=O)c1ccccc1O
- EC50 [1, 4]: 6.4 µM
- EC50 [1, 5]: 6.46 µM
- IC50 (CHO): 6.8 µM
- Efficacy [2]: -76%
- Activity [3]: 33%

SMILES: COc1ccc(Br)cc1/C=C/C(=O)c1c(O)cccc1OCc1ccccc1
- EC50 ([1]; hek-293t): ND(toxic)
- IC50 (CHO): 8.1 µM

SMILES: COc1ccc(Br)cc1/C=C/C(=O)c1ccccc1O
- EC50 [1, 4]: 7.8 µM
- EC50 [1, 5]: 7.76 µM
- IC50 (CHO): 8.7 µM
- Efficacy [2]: -44%
- Activity [3]: -29%

SMILES: COc1ccccc1-c1cc(=O)c2ccccc2o1
- IC50 (CHO): 64.8 µM
- Activity [2]: inactive
- Activity [3]: 3%

SMILES: COc1ccc(Br)cc1-c1cc(=O)c2c(OCc3ccccc3)cccc2o1
- EC50 [1, 4]: 3.5 µM
- EC50 [1, 5]: 3.47 µM
- IC50 (CHO): 96.6 µM
- Efficacy [2]: -89%
- Activity [3]: -3%

SMILES: COc1ccc(Cl)cc1C1CC(=O)c2ccccc2O1 (stereo unspecified)
- Activity [2]: inactive
- Activity [3]: -14%

SMILES: COc1ccc(I)cc1-c1oc2ccccc2c(=O)c1O
- IC50 (CHO): 17.9 µM
- Activity [2]: inactive
- Activity [3]: -23%

SMILES: COc1ccc(I)cc1/C=C/C(=O)c1ccccc1O
- EC50 [1, 4]: 5.5 µM
- EC50 [1, 5]: 5.5 µM
- IC50 (CHO): 6.7 µM
- Efficacy [2]: -94%
- Activity [3]: 100%

SMILES: COc1ccccc1-c1cc(=O)c2c(OCc3ccccc3)cccc2o1
- EC50 [1, 4]: 7.3 µM
- EC50 [1, 5]: 7.24 µM
- IC50 (CHO): 17.5 µM
- Efficacy [2]: -49%
- Activity [3]: -40%

SMILES: COc1ccc(Br)cc1-c1cc(=O)c2c(O)cccc2o1
- IC50 (CHO): 75.2 µM
- Activity [2]: inactive
- Activity [3]: -16%

SMILES: CCOc1ccc(Br)cc1/C=C/C(=O)c1ccccc1O
- EC50 [1, 4]: 5 µM
- EC50 [1, 5]: 5.01 µM
- IC50 (CHO): 7.2 µM
- Efficacy [2]: -88%
- Activity [3]: -3%

SMILES: COc1ccccc1-c1cc(=O)c2c(O)cccc2o1
- IC50 (CHO): > 100 µM
- Activity [2]: inactive
- Activity [3]: 2%

SMILES: CCOc1ccc(Br)cc1-c1oc2ccccc2c(=O)c1O
- EC50 [1, 4]: 0.8 µM
- EC50 [1, 5]: 0.832 µM
- IC50 (CHO): 13.5 µM
- Efficacy [2]: -41%
- Activity [3]: -31%

SMILES: COc1cc(OC)c(/C=C/C(=O)c2ccccc2O)cc1Br
- EC50 [1, 4]: 4.9 µM
- EC50 [1, 5]: 4.9 µM
- IC50 (CHO): 16.9 µM
- Efficacy [2]: -55%
- Activity [3]: 5%

SMILES: CCOc1ccc(Cl)cc1-c1oc2ccccc2c(=O)c1O
- EC50 [1, 4]: 0.31 µM
- EC50 [1, 5]: 0.309 µM
- IC50 (CHO): > 100 µM
- Efficacy [2]: -41%
- Activity [3]: -17%

SMILES: COc1ccc(Br)cc1C1CC(=O)c2ccccc2O1 (stereo unspecified)
- IC50 (CHO): 67.9 µM
- Activity [2]: inactive
- Activity [3]: -5%

SMILES: COc1ccc(Br)cc1-c1oc2cccc(OC)c2c(=O)c1O
- IC50 (CHO): 17.3 µM
- Activity [2]: inactive
- Activity [3]: -1%

SMILES: COc1ccc(C)cc1-c1oc2ccccc2c(=O)c1O
- EC50 [1, 4]: 1.78 µM
- EC50 [1, 5]: 1.78 µM
- IC50 (CHO): 54.6 µM
- Efficacy [2]: -38%
- Activity [3]: 0%

SMILES: COc1ccccc1-c1oc2ccccc2c(=O)c1O
- EC50 [1, 4]: 4.6 µM
- EC50 [1, 5]: 4.57 µM
- IC50 (CHO): > 100 µM
- Efficacy [2]: -19%
- Activity [3]: -1%

SMILES: COc1cc(OC)c(-c2oc3ccccc3c(=O)c2O)cc1Br
- IC50 (CHO): 18.3 µM
- Activity [2]: inactive
- Activity [3]: -17%

- EC50 [1, 4]: 10 µM
SMILES: COc1ccc(C)cc1/C=C/C(=O)c1ccccc1O
- IC50 (CHO): 14.2 µM
- Efficacy [2]: 52%
- Activity [3]: -4%

SMILES: COc1ccc(Cl)cc1/C=C/C(=O)c1ccccc1O
- EC50 [1, 4]: 7.8 µM
- EC50 [1, 5]: 7.76 µM
- IC50 (CHO): 8.4 µM
- Efficacy [2]: -58%
- Activity [3]: -30%

SMILES: COc1ccccc1/C=C/C(=O)c1c(O)cccc1OCc1ccccc1
- EC50 ([1]; hek-293t): ND(toxic)

SMILES: COc1ccc(Br)cc1/C=C/C(=O)c1ccc2ccccc2c1O
- EC50 [1, 4]: 2.9 µM
- EC50 [1, 5]: 2.88 µM
- IC50 (CHO): 15.6 µM
- Efficacy [2]: -92%
- Activity [3]: 35%

SMILES: COc1ccc(Br)cc1-c1cc(=O)c2ccccc2o1
- EC50 [1, 4]: 8.1 µM
- EC50 [1, 5]: 8.13 µM
- IC50 (CHO): > 100 µM
- Efficacy [2]: -55%
- Activity [3]: -17%

SMILES: COc1cc(Br)cc(/C=C/C(=O)c2ccccc2O)c1OC
- EC50 [1, 4]: 6.7 µM
- EC50 [1, 5]: 6.61 µM
- IC50 (CHO): 7.2 µM
- Efficacy [2]: -52%
- Activity [3]: -42%

SMILES: COc1ccccc1/C=C/C(=O)c1ccccc1O
- EC50 [1, 4]: 1.4 µM
- EC50 [1, 5]: 1.45 µM
- IC50 (CHO): 25.5 µM
- Efficacy [2]: 67%
- Activity [3]: 8%

SMILES: COc1cc(Br)cc(-c2oc3ccccc3c(=O)c2O)c1OC
- IC50 (CHO): > 100 µM
- Activity [2]: inactive
- Activity [3]: -28%

SMILES: COc1ccc(Cl)cc1-c1oc2ccccc2c(=O)c1O
- EC50 [1, 4]: 1.32 µM
- EC50 [1, 5]: 1.32 µM
- IC50 (CHO): 25 µM
- Efficacy [2]: -42%
- Activity [3]: 2%

SMILES: COc1ccc(Br)cc1-c1oc2ccccc2c(=O)c1O
- IC50 (CHO): 88.5 µM
- Activity [2]: inactive
- Activity [3]: -11%

SMILES: COc1ccc(Br)cc1/C=C/C(=O)c1c(O)cccc1OC
- EC50 [1, 4]: 6 µM
- EC50 [1, 5]: 6.03 µM
- IC50 (CHO): 6.1 µM
- Efficacy [2]: -95%
- Activity [3]: 290%
